Assay results reported in the EternaBench riboswitch data.

System: MS2 coat protein
Experiment: apparent Kd, MS2 coat protein; higher = weaker binding; RNA-MaP array; FMN 200 µM where present
Summary of the method: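 Stalled E. coli RNA polymerase transcribed each design on Illumina sequencing-chip clusters. The clusters were titrated with SNAP-549-labelled MS2 coat protein, starting at 0.7 or 1.5 nM and doubling up to 3 µM, first without ligand and then with constant ligand, in 100 mM Tris-HCl pH 7.5, 80 mM KCl, 4 mM MgCl2, BSA, DTT, yeast tRNA and Tween-20. Green signal was normalised to red-channel RNA signal and to the control-cluster median Fmax. The apparent Kd is the median of filtered binding-curve fits made for each cluster.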

[1] = designed as: OFF switch for flavin mononucleotide, no ligand
[2] = ligand present: flavin mononucleotide, designed as: OFF switch for flavin mononucleotide
[3] = designed as: ON switch for flavin mononucleotide, no ligand
[4] = ligand present: flavin mononucleotide, designed as: ON switch for flavin mononucleotide

| Sequence | apparent Kd [1] | apparent Kd [2] | apparent Kd [3] | apparent Kd [4] |
| --- | --- | --- | --- | --- |
| AAGAGUAGAGGAUAUACAUGAGGAUCACCCAUGUAAUCCGGAUAAGGAAGCAUGUCGUGUAGAAGGCUGCAUGA | 15.2 nM | 12.4 nM | – | – |
| GAUGAGGUAGGAUAUACGAGAAGAUAGGGUAGAUAGAGAACACAUGAGGAUCACCCAUGUAGAAGGACCAGUAG | 25.3 nM | 55.7 nM | – | – |
| CACUCGUGUCUAGGAUAUGAGUGACAAGCACGAGAUUUUCUCGACGCUAGCUCAGAAGGAGACAUGAGGAUCACCCAUGUAAGG | 85.3 nM | 16.6 nM | – | – |
| GGGAGUCUACAUGAGGAUCACCCAUGUGGUCCAGCAGGAACACAGGAUAUCCAAUGAGAUUCUCGGGAGAAGGGUGAAUGCUUA | – | – | 107 nM | 174 nM |
| UAUAUAUAGGCAGGAUAUACAUGUAUAUAUAAUUUUUUAUAUAUUAUUACAUGAGGAUCACCCAUGUAGAAGGGCCAUAUUAUA | 34.8 nM | 51 nM | – | – |
| AAAGGAGGGAGGACCGUACAUGAGGAUCACCCAUGUAUAUCACAGGAUAUAGCAUGUUUAGGCAUCUAGAAGGGUGAUCGGUCA | – | – | 186 nM | 37.7 nM |
| UUUUAAUAAGAGAAGGAGCACUACAUGAGGAUCACCCAUGUGUUAGUAGUUAGGAUAUUUAAUAACAUGAGGAUCACCCAUGUA | – | – | 167 nM | 74.2 nM |
| GUCCGGAGGGAGAAGGGCUAGGAGGUCCAGCUUAUGUGUGUUGCAACAUGAGGAUCACCCAUGUAGCAGGAUAUCCCUUGUACA | 52.1 nM | 219 nM | – | – |
| AGUAACAUACUCAACAUGAGGAUCACCCAUGUACUCUCAUGUAAGGAUAUACAAUCGUAUUGAUAGUAGAAGGUACCAAUUAAG | – | – | 845 nM | 685 nM |
| GGUCGUCCCAUUAACAUGAGGAUCACCCAUGUCAAAAGACAUGAGGAUAUGCAUCCUAAUUGGAUGCAGAAGGCAUGGACGACC | – | – | 1060 nM | 87.7 nM |
| GUUAUAAAGGUAGGAUAUAGUAUUAUAAUUAAAUUAGAAGGAUCUCACAUGAGGAUCACCCAUGUAAGAGGAUCACCCAUGUAG | 20.7 nM | 15.9 nM | – | – |
| CAUUAACAUGAGGAUCACCCAUGUGAGGAUAUGAUAUUACUAGGACGGCUGUGAUCAAUCAGAAGGCACAUCUU | 25 nM | 30 nM | – | – |
| UACGCCAGUGAGAAGGCAUGUUCACAUGAGGAUCACCCAUGUAUACUCAUGAGGAUAUCAAAUGCGGACCAAAAUAAAAUUUGA | – | – | 313 nM | 22.2 nM |
| AAGGAUAGAGGAUAUACAUAGAUACAGAUUCGUGUAGUCCUACAUGAGGAUCACCCAUGUAGAAGGCUAUCCUA | 11.8 nM | 22.9 nM | – | – |
| UUAAUUAAUUAAGCGCAAGAUCACAUGAGGAUCACCCAUGUAUAGGAUAUCAGCUCGAUUAGAGCUGAGAAGGAUACAUAGCGC | 203 nM | 568 nM | – | – |
| UAUAUAUAGUAAGGAUAUGUAUUAGUUUUAUAAACAGAAGGUACUGACAUGAGGAUCACCCAUGUUUUAGUGUGGGCAUGUAGA | 90 nM | 144 nM | – | – |
| UUGAUAAGGAGAGGAUAUUGACAUGAGGAUCACCCAUGUACAUGGGAGUGUUUACUGAAUUCUUACGAGAAGGCUUACAUAUUU | 245 nM | 166 nM | – | – |
| AAAAAGUCAGGAUAUCGAAAAAAAAAAAAAAAAAAAAAAAACGAGAAGGGACAUGAGGAUCACCCAUGUAAAAA | 63.7 nM | 69.6 nM | – | – |
| CACAAGAAAGUCGAAGGUUGAAGUAGAAGGUCUAUAACAUGACAUGAGGAUCACCCAUGUGCCAAGAAGGAUAUGCUUUAAUCG | 7.97 nM | 6.53 nM | – | – |
| GCAGUACGCCUGGCAAUUUGCAAGCAGGAUAUCAGGCACCGUGGGACAUGAGGAUCACCCAUGUCUGAGAAGGGCUGGAGUUGC | 10.7 nM | 23.1 nM | – | – |
| AAUAACAGAGGAUAUACUGUUUUAUGUGUUUGUUAUUUUAAACAUGAGGAUCACCCAUGUAGAAGGCUGAGUAA | 27.4 nM | 27 nM | – | – |
| ACAAGAUCAGGAUAUACAUGAGGAUCACCCAUGUGUAUCAAAAGGGAACUUUCUUAAUGUAGAAGGGAUCUUGU | 14.7 nM | 22.3 nM | – | – |
| AUGCUAGUGUGAGGAUAUCAACAUGAGGAUCACCCAUGUUGGAAGUACACGACAUGCGGUACAUUUGAGAAGGUACAUUAGCAU | 58.2 nM | 108 nM | – | – |
| GGACUUCCUGAGGAUAUGAAUCAACAUAUAGCUUUAGAAGGCAGGACAUGAGGAUCACCCAUGUGAACUCUUUC | 49.8 nM | 57.6 nM | – | – |
| GGUGCGUAUGUGAGGAUAUGCUGGUCCUUGGAUCAGCAGAAGGCACAUGAGGAUCACCCAUGUGGUGUCGUACU | 282 nM | 26.1 nM | – | – |
| AUAAAAGUAGGAUAUUGACUGAUCGACAUGAGGAUCACCCAUGUGGUGCUGUGCGGUAUUCAAGAAGGGCUAAAAU | 21.8 nM | 32.2 nM | – | – |
| CCGAAUAAGCAGGAUAUCGAAUCGGAGACGAUUCGAGAAGGGUUAACAUGAGGAUCACCCAUGUUCCUUAACGG | 19.1 nM | 20.8 nM | – | – |
| AAAUAAAUGUAAGGAUAUCGGUUUCAGAGAACGCGAGAAGGUACAUGAGGAUCACCCAUGUUCCGUUGGGUUAACUUGAUCGCC | 7.14 nM | 13.6 nM | – | – |

| Sequence | apparent Kd [1] | apparent Kd [2] | apparent Kd [3] | apparent Kd [4] |
| --- | --- | --- | --- | --- |
| UCCUGACAUGAGGAUCACCCAUGUAAUUCCUGCCGAGGAUAUGGGCAACAAAGCGGUUGGCCAGAAGGCGGACAGC | – | – | 252 nM | 150 nM |
| UGCUAGAAAGGAUAUACAUGAGGAUCACCCAUGUAACCCUAUAUGAGAGUUCCCGUUUGUAGAAGGUUCUCGUG | 16.9 nM | 26.5 nM | – | – |
| AAGUGGUUUAUAUAUAUAGAUAUCAGAAGGCGUGACAUGAGGAUCACCCAUGUGUACUGUCAUGACGAGGAUAUGACUAAUUGU | 24 nM | 19.5 nM | – | – |
| UGAGAGUGAGGAUAUACGUCGCUGGUCCCGAUGGACGCAUGACAUGAGGAUCACCCAUGUAGAAGGCAUUUCCC | 33.8 nM | 128 nM | – | – |
| GACGGGUGGGUAGGAUAUGGCUAUGUCUCAUUGCUAGAAGGACCAGCUGCUACAUGAGGAUCACCCAUGUCGUAGUGCACCCAG | – | – | 189 nM | 13.1 nM |
| ACCAGAACAUGAGGAUCACCCAUGUAUCUAUACCAAGCGACACAGGAUAUACAAAGCGAAAGCGGGUAGAAGGGUGAUCAUGCA | – | – | 63.5 nM | 182 nM |
| UUGUUACGAUUAGGAUAUUAUAGAUUGAAUAGUAUGAUUUACAUGAGGAUCACCCAUGUUACAUUUAAGAAGGAAUCGAAUUAU | 21.1 nM | 16.9 nM | – | – |
| GGCUUGCAGCUAGGAUAUGGGCGAUCACAUGAGGAUCACCCAUGUCAACAUCAAAACAAGAUUAACCAGAAGGAGCCGCGGGUU | – | – | 50.6 nM | 153 nM |
| GCUAUUGGCUAAGGAUAUGGAUACAUGAGGAUCACCCAUGUAAGAAUUGUGAUCAUAUAAAUGAUCCAGAAGGUAGCUGUUAGC | 280 nM | 502 nM | – | – |
| AGGUGUAGAGGAUAUUCAUUCUUCCACAUGAGGAUCACCCAUGUCCUGGUCACCAAGGACGGAGAAGGCUACACCA | 70.2 nM | 38.1 nM | – | – |
| AUAUCUCCCUAGAAGGUGUAACGACAAUUGCAUCACGUAGUUGGCGUAGCAAGGAUAUGGGACAUGAGGAUCACCCAUGUGGAU | – | – | 15.9 nM | 8.88 nM |
| CCUCAACAGUAGGAUAUCAUCAAACUAUUGUGAUGAGAAGGACUGACAUGAGGAUCACCCAUGUUGACGUGAUA | 63.4 nM | 51.7 nM | – | – |
| UAUUAAUACGAAGGAUAUGGUUACAUGAGGAUCACCCAUGUAUGUAUUUUGAUCUAAUUAUUUAACCAGAAGGUCGAAUAUAAA | 35.5 nM | 78.5 nM | – | – |
| UGUGUGUGGCAGGAUAUGCAGGUAAUAAGACGGGUAGAAGGGUCUACAUGAGGAUCACCCAUGUGGCCGGUUGG | 16.1 nM | 18.2 nM | – | – |
| CUGAGUAGUCAGGAUAUGUGGUACAAAAGUACUGCAGAAGGGAUUACAUGAGGAUCACCCAUGUUUACUUCAUG | 47.4 nM | 242 nM | – | – |
| AGUAACAGAGGAUAUACUGUUUUAUGUGUUUAUUGUUUUAAACAUGAGGAUCACCCAUGUAGAAGGCUGAAUAA | 30.9 nM | 26.9 nM | – | – |
| CUGAAGUCAGGAUAUUGUUAAUUUAGUUGUUUGUAUUAGUUCGAGAAGGGACAUGAGGAUCACCCAUGUAAGUC | 32 nM | 27.1 nM | – | – |
| AAGUCUGGAUGAGGAUAUCAGCUGUAACUGACGUCGACAUGAGGAUCACCCAUGUUGCUAUAGGGUGAGAAGGCAUUUGGGCAA | – | – | 106 nM | 28.6 nM |
| CUAUGCGGAAUAGGAUAUUCAUUCAUGAGGAUAGAAGAAGGGUUACAUGAGGAUCACCCAUGUAUACACAUGAGGAUCCCUUAG | 150 nM | 156 nM | – | – |
| AUUAUGUUAGGAUAUGCUUAUGGUGGAUAAUCAGAUAUGAUGCAGAAGGGACAUGAGGAUCACCCAUGUACUGU | 20.8 nM | 23.6 nM | – | – |
| AACUAGCUAGGAUAUACAUGAGGAUCACCCAUGUAAAAAAAAAAAAAAAGAUAUAUAUGUAGAAGGAGCUAGUA | 33.7 nM | 44.9 nM | – | – |
| GUCAGCUCGUGAGGAUAUACAUCACUGCUUCGGCAGUGUAUUAAGAGCACAUGAGGAUCACCCAUGUAGAAGGCACGAGCUGAU | 16.3 nM | 24.1 nM | – | – |
| GGACGUCACAUUUACAUGAGGAUCACCCAUGUCGAAAGACAUGAGGAUAUGCUACCUAAUUGGUAGCAGAAGGCAUGGACGUCC | – | – | 408 nM | 228 nM |
| AAUUAUUUACAGAAGGAGUAAGAUUUUGUAUUACUAGGAUAUGUUAACAUGAGGAUCACCCAUGUGUUUGUUGGUUUUUUAUGU | 16.1 nM | 14.8 nM | – | – |
| CAUUAGCGAGGAUAUACAUGAGGAUCACCCAUGUGAUCCUAAGGCUGAUCAAGCCUAUGUAGAAGGCGCAAAUC | 593 nM | 83.6 nM | – | – |
| UGACGUAAAGAGAAGGGCUACUGGUUGAAACCUGCGGCCUCUGGAACAUGAGGAUCACCCAUGUAGCAGGAUAUCUUUGCAUCA | 166 nM | 18.1 nM | – | – |
| AUAUGAAAGAUAGGAUAUACUGAGGUUGAAUGGGUAGAAGGAUCGAUAGUGGAGAAUACAUGAGGAUCACCCAUGUUGUGGAUU | – | – | 828 nM | 353 nM |
